Laboratory results from ChEMBL document CHEMBL1130629, “Fused aminotetralins: novel antagonists with high selectivity for the dopamine D3 receptor” (Bioorg Med Chem Lett, 1998).

Legend:
D(3) dopamine receptor = D(3) dopamine receptor (Homo sapiens, UniProt P35462); assay: Binding affinity at Dopamine receptor D3 expressed in CHO cells by [125I]iodosulpiride displacement.; format: cell-based
[1] = Compound was evaluated for the rate of clearance in rat upon intravenous administration.; format: ADME, organism-based; conditions: in vivo
Procedure, shortened: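 Relative blood clearance measured at steady state. Compound dissolved in 5% (w/v) aqueous glucose with 2% (v/v) DMSO and 10% Encapsin HPB, target concentration 0.2 mg free base/ml. Given to rats as a constant-rate iv infusion over 12 h at a target 1 mg free base/kg/h, n = 3. Serial blood samples taken over the last 2 h to confirm steady state, then terminal exsanguination. Parent compound in blood measured by LC/MS/MS.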

D(2) dopamine receptor [2] = biological target: T1, D(2) dopamine receptor (Homo sapiens, UniProt P14416); assay: Binding affinity at Dopamine receptor D2 expressed in CHO cells by [125I]iodosulpiride displacement.; format: cell-based
T1 sequence (P14416 whole entry): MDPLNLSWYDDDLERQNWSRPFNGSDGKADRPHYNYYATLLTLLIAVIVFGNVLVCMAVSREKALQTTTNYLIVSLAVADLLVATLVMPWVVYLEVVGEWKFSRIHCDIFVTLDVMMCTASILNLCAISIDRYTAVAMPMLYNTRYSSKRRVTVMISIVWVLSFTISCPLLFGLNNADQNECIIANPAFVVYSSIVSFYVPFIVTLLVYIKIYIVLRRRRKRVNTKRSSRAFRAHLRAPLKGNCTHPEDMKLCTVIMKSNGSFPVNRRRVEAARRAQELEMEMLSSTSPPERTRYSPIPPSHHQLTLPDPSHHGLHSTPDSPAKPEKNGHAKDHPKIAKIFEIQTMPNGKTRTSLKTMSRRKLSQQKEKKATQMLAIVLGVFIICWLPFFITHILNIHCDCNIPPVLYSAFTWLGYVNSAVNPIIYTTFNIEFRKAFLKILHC

D(2) dopamine receptor [3] = biological target: T1, D(2) dopamine receptor; assay: Displacement of [125I]iodosulpiride from Dopamine receptor D2 expressed in CHO cells; format: cell-based

D(3) dopamine receptor, sequence (P35462 whole entry): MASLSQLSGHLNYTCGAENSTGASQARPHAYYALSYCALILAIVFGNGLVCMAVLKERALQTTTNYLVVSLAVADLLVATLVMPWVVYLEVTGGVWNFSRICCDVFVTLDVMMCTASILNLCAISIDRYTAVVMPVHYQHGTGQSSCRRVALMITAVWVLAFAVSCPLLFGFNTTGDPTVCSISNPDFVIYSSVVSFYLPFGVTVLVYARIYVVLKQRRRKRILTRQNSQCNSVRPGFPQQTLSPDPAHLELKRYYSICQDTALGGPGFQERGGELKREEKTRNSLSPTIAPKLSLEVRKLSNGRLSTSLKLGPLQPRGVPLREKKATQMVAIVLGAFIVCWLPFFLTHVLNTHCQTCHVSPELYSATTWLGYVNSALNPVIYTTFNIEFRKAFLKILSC

Row | SMILES | Ki (D(3) dopamine receptor) [nM] | clearance [1] [mL/min/kg] | Ki (D(2) dopamine receptor [2]) [nM] | Ki (D(2) dopamine receptor [3]) [nM]
1 | CS(=O)(=O)Oc1cccc2c1CC[C@H]1[C@@H]2CCCN1CCCCNC(=O)c1ccc(-c2ccccc2)cc1 | 251 |  | 398 | 
2 | CS(=O)(=O)Oc1cccc2c1CC[C@@H]1[C@@H]2CCCN1CCCCNC(=O)c1ccc(-c2ccccc2)cc1 [listing 2 of 2 here] | 1260 |  | 1260 | 
3 | CS(=O)(=O)Oc1ccc2c(c1)CC[C@H]1[C@H]2CCN1CCCCNC(=O)c1ccc(-c2ccccc2)cc1 | 50.1 |  | 1000 | 
4 | CCCN(CCCCNC(=O)c1ccc(-c2ccccc2)cc1)C1CCc2c(Cl)cccc2C1 (stereo not drawn) |  | 96 |  | 
5 | O=C(NCCCCN1CC[C@@H]2c3ccccc3CC[C@@H]21)c1ccc(-c2ccccc2)cc1 | 50.1 | 59 | 501 | 
6 | COc1cccc2c1CC[C@H]1[C@H]2CCN1CCCCNC(=O)c1ccc(-c2ccccc2)cc1 | 15.8 |  | 631 | 
7 | COc1cccc2c1CC[C@@H]1[C@@H]2CCCN1CCCCNC(=O)c1ccc(-c2ccccc2)cc1 | 794 |  | 794 | 
8 | CS(=O)(=O)Oc1ccc2c(c1)CC[C@H]1[C@H]2CCCN1CCCCNC(=O)c1ccc(-c2ccccc2)cc1 | 200 |  | 2000 | 
9 | O=C(NCCCCN1CCC[C@@H]2c3ccccc3CC[C@@H]21)c1ccc(-c2ccccc2)cc1 | 251 |  |  | 794
10 | O=C(NCCCCN1CC[C@H]2c3ccccc3CC[C@@H]21)c1ccc(-c2ccccc2)cc1 | 15.8 |  | 501 | 

The remaining lines, values ahead:

Row | Ki (D(3) dopamine receptor) [nM] | clearance [1] [mL/min/kg] | Ki (D(2) dopamine receptor [2]) [nM] | Ki (D(2) dopamine receptor [3]) [nM] | SMILES
11 | 10 | 61 | 316 |  | CS(=O)(=O)Oc1cccc2c1CC[C@@H]1[C@@H]2CCCN1CCCCNC(=O)c1ccc(-c2ccccc2)cc1 [listing 1 of 2 here]
12 | 6.31 |  | 251 |  | CS(=O)(=O)Oc1cccc2c1CC[C@H]1[C@H]2CCCN1CCCCNC(=O)c1ccc(-c2ccccc2)cc1
13 | 2 |  | 63.1 |  | O=C(NCCCCN1CC[C@H]2c3cccc(O)c3CC[C@@H]21)c1ccc(-c2ccccc2)cc1
14 | 15.8 | 46 | 501 |  | O=C(NCCCCN1CCC[C@@H]2c3ccccc3CC[C@H]21)c1ccc(-c2ccccc2)cc1
15 | 7.94 |  | 501 |  | O=C(NCCCCN1CCC[C@H]2c3ccc(O)cc3CC[C@@H]21)c1ccc(-c2ccccc2)cc1
16 | 12.6 |  | 316 |  | O=C(NCCCCN1CC[C@H]2c3ccc(O)cc3CC[C@@H]21)c1ccc(-c2ccccc2)cc1
17 | 5.01 |  | 316 |  | CS(=O)(=O)Oc1cccc2c1CC[C@H]1[C@H]2CCN1CCCCNC(=O)c1ccc(-c2ccccc2)cc1
18 | 7.94 |  | 501 |  | COc1cccc2c1CC[C@H]1[C@H]2CCCN1CCCCNC(=O)c1ccc(-c2ccccc2)cc1 (single isomer, unassigned)
